Results taken from article PMC6487498 (Toxicology and applied pharmacology, 2018).

What was measured:
[1] = tested on: LPS-activated RAW264.7 macrophages; experiment: Nitric oxide production; type: cell-based, mouse; settings: for effect of co-incubation on NO reduction by RID-B: ligand 5 μM with RID-B 1 μM
[2] = tested on: LPS-activated RAW264.7 macrophages; experiment: IL-6 release; type: cell-based, mouse; settings: LPS 500 ng/ml, 48 h
[3] = tested on: LPS-activated RAW264.7 macrophages; experiment: TNF-α release; type: cell-based, mouse; settings: LPS 500 ng/ml, 48 h; for effect of co-incubation with RID-B on TNF-α levels: ligand with RID-B
[4] = tested on: RAW264.7 mouse macrophage cells; experiment: Cell viability; type: cell-based; settings: for effect of co-incubation on RID-B cytotoxicity: with RID-B 10 μM, LPS 500 ng/ml
[5] = tested on: primary bone marrow macrophages; experiment: Osteoclast differentiation with TRAP staining; type: cell-based, mouse; settings: for effect on osteoclast development, ligand alone: receptor-saturating concentration, without RID-B; for effect of co-incubation on anti-osteoclastogenic effect of RID-B: with RID-B 300 nM; for number of osteoclasts: N = 4
human CB2 receptors [6] = biological target: T1, human CB2 receptors (Homo sapiens, UniProt P34972); experiment: [35S]GTPγS binding; type: biochemical
T1 sequence (P34972 whole entry): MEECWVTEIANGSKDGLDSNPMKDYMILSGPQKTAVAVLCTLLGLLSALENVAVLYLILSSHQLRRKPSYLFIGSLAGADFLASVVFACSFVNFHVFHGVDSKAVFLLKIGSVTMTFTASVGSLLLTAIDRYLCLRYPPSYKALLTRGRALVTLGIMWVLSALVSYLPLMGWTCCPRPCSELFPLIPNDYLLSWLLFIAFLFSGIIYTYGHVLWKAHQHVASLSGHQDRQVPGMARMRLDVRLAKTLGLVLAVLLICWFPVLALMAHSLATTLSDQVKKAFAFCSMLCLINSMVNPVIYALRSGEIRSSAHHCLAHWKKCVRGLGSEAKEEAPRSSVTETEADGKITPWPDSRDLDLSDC

human CB1 receptors = human CB1 receptors (Homo sapiens, UniProt P21554); experiment: Competition receptor binding vs [3H]CP-55,940, CHO-hCB1 membranes; settings: RID-B 1 μM; radioligand 0.2 nM; initial binding screen, data not shown
Chain of human CB1 receptors (P21554 whole entry): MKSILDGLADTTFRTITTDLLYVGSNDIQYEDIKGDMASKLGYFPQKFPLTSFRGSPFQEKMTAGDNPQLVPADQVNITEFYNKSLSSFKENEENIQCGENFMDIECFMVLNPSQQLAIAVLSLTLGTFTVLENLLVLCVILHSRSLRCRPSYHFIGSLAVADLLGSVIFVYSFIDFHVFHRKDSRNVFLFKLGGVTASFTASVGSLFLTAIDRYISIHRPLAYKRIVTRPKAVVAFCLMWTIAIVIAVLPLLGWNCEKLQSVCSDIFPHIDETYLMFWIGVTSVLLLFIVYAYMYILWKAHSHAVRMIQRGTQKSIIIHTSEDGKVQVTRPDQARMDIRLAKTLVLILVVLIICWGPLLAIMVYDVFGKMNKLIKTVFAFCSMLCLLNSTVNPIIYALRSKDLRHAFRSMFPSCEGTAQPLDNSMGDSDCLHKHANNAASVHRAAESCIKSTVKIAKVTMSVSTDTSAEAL

human CB2 receptors [7] = biological target: T1, human CB2 receptors; experiment: Competition receptor binding vs [3H]CP-55,940, CHO-hCB2 membranes
human CB2 receptors [8] = biological target: T1, human CB2 receptors; experiment: Forskolin-stimulated adenylyl cyclase activity in CHO-hCB2 cells; type: cell-based
[9] = tested on: LPS-activated RAW264.7 macrophages; experiment: IL-1α release; type: cell-based, mouse; settings: RID-B 1 μM; LPS 500 ng/ml, 48 h
How it was run: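 RAW264.7 mouse macrophages pre-incubated 1 h with test compound, then stimulated with LPS 500 ng/ml for 48 h. Media collected and stored at −20 °C. Mouse IL-1α measured by ELISA kit per manufacturer's instructions.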

[10] = tested on: CHO cells devoid of CB2 receptors; experiment: G-protein activity in CHO cells devoid of CB2 receptors; type: biochemical, Chinese hamster; settings: data not shown
[11] = tested on: CHO cells not expressing cannabinoid receptors; experiment: Intracellular cAMP in CHO cells not expressing cannabinoid receptors; type: cell-based, Chinese hamster; settings: data not shown

`Cc1c(C(=O)NN2CCOCC2)nn(-c2ccc(Cl)cc2Cl)c1-c1ccc(I)cc1` [AM-281] was tested, and the “effect of co-incubation on NO reduction by RID-B” value (shortened to “effect … on NO reduction by RID-B”) ([1]; LPS 500 ng/ml, 48 h) was “did not alter NO levels compared to RID-B administered alone”, the “IL-6 level, ligand alone” value ([2]; without RID-B, N = 4) was 1040 ± 119.4 pg/mL and the “TNF-α level, ligand alone” value ([3]; without RID-B, N = 4) was 21.3 ± 0.21 ng/mL. The “effect of co-incubation with RID-B on TNF-α levels” value (“effect of co-incubation with RID-B” for short) [3] was “significantly increases TNF-α levels”, the “effect of co-incubation on RID-B cytotoxicity” value [4] was “attenuated” and the “effect on osteoclast development, ligand alone” value (from here on “effect on osteoclast development”) [5] was “significantly reduce osteoclast development”. For the same compound, the “effect of co-incubation on anti-osteoclastogenic effect of RID-B” value (“effect of co-incubation … of RID-B” for short) [5] was “little consequence on the effects of RID-B”.

For SR-144528 [reference compound], the “effect … on NO reduction by RID-B” value ([1]; LPS 500 ng/ml, 48 h) was “did not alter NO levels compared to RID-B administered alone”.

`CCCCCCC(C)(C)c1ccc(C2CC(O)CCC2CCCO)c(O)c1` (stereo not drawn) [CP-55,940, 5-(1,1-dimethylheptyl)-2-[5-hydroxy-2-(3-hydroxypropyl)cyclohexyl]phenol] was tested, and the Emax (human CB2 receptors [6]; read-out: G-protein activation Emax) was 25.4 ± 3%, the “effect of co-incubation with RID-B” value [3] was “have no effect” and the “effect of co-incubation on RID-B cytotoxicity” value [4] was “attenuated”. The “effect on osteoclast development” value [5] was “marginally reduced osteoclast formation” and the “effect of co-incubation … of RID-B” value [5] was “significantly attenuated the anti-osteoclastogenic effects produced by RID-B”.

With `CCCn1c(C)c(C(=O)c2cccc3ccccc23)c2ccccc21` [JWH-015] the “effect of co-incubation with RID-B” value [3] was “have no effect”, the “effect on osteoclast development” value [5] was “significantly reduce osteoclast development” and the “effect of co-incubation … of RID-B” value [5] was “little consequence on the effects of RID-B”.

For `CCC(=C(c1ccc(OCCN2CCCC2)cc1)c1ccc(OCCN2CCCC2)cc1)c1ccccc1` [RID-B, ridaifen-B], the “displacement of [3H]-CP-55,940 from human CB1 receptors” value (human CB1 receptors) was over 50%, the “displacement of [3H]-CP-55,940 from human CB2 receptors” value (human CB2 receptors [7]; RID-B 1 μM, radioligand 0.2 nM, initial binding screen, data not shown) was over 50% and the “selectivity (affinity) for CB2 over CB1 receptors” value (human CB2 receptors [7]; ratio of Ki values) was 17 fold. The “G-protein activation Imax (decrease below basal levels)” value (human CB2 receptors [6]; inverse agonism, N = 3) was −31.2 ± 0.37%, the “Imax, increase of adenylyl cyclase activity (elevated cAMP levels)” value (human CB2 receptors [8]; 10 μM forskolin, inverse agonism, N = 3) was 398 ± 30% and the “decrease in the potency of WIN-55,212-2 to inhibit adenylyl cyclase activity” value (human CB2 receptors [8]; RID-B 3 μM co-incubation, efficacy unchanged, parallel rightward shift) was 11.2 fold. The Kb (human CB2 receptors [8]; read-out: antagonist dissociation constant (Kb), RID-B 3 μM against WIN-55,212-2, N = 3) was 294 nM, the “effect on EC50 values of LPS for NO production” value ([1]; RID-B 300 nM, 500 nM, 1 μM) was “did not alter the EC50 values of LPS” and the “reduction of NO production vs cells treated only with LPS” value ([1]; RID-B 1 μM alone, LPS 500 ng/ml, 48 h, N = 10) was 30.1 ± 5.1%. For the same compound, the NO reduction ([1]; RID-B 1 μM co-incubated with CP-55,940 2 μM, LPS 500 ng/ml, 48 h, N = 10) was 9.3 ± 4.6%, the “NO levels reduced to” value ([1]; RID-B 1 μM co-incubated with JWH-015 5 μM, LPS 500 ng/ml, 48 h, N = 4) was 51.1 ± 6.4% and the “Emax of LPS-induced NO production” value ([1]; co-incubation with RID-B 300 nM, 48 h, N = 3) was 19.4 ± 3.8 µM. For the same compound, the “Emax of LPS-induced NO production” value ([1]; co-incubation with RID-B 500 nM, 48 h, N = 3) was 22.0 ± 9.9 µM, the “Emax of LPS-induced NO production” value ([1]; co-incubation with RID-B 1 μM, 48 h, N = 4) was 18.2 ± 4.7 µM and the IL-1α level [9] was 73.1 ± 4.7 pg/mL. For the same compound, the “reduction of IL-1α level” value [9] was 52.3%, the “reduction of LPS-induced IL-6 increase” value ([2]; RID-B 1 μM) was 45% and the IL-6 level ([2]; RID-B 1 μM, N = 4) was 349.9 ± 34.9 pg/mL. For the same compound, the “effect on TNF-α levels” value ([3]; RID-B 1 μM) was “slight but non-significant increase in TNF-α levels”, the “decrease of cell viability” value ([4]; RID-B 10 μM alone, 4 h exposure to LPS, N = 4) was 34.0 ± 5.4% and the “effect on cell viability” value ([4]; RID-B 1 or 3 μM, forty-eight hour exposure to LPS 500 ng/ml) was “no effect on cell viability”. The number of osteoclasts ([5]; RID-B 300 nM alone, vehicle 339.1 ± 15.6) was 174.4 ± 19.2 osteoclasts per well, the number of osteoclasts ([5]; RID-B 300 nM co-incubated with AM-630) was 94.6 ± 15.6 osteoclasts per well and the “maximal decrease in the number of osteoclasts” value ([5]; RID-B 300 nM, M-CSF and RANKL, 4 days, drugs on days 2 and 3) was 48.6%. The “effect on G-protein activity” value [10] was “no effect on G-protein activity” and the “effect on intracellular cAMP levels” value [11] was “does not alter intracellular cAMP levels”.

`COc1ccc(C(=O)c2c(C)n(CCN3CCOCC3)c3cc(I)ccc23)cc1` [AM-630] was tested, and the “effect … on NO reduction by RID-B” value ([1]; LPS 500 ng/ml, 48 h) was “did not alter NO levels compared to RID-B administered alone”, the “effect of co-incubation with RID-B” value [3] was “significantly increases TNF-α levels” and the number of osteoclasts ([5]; AM-630 alone (1 μM in Fig. 7), vehicle 339.1 ± 15.6) was 168.1 ± 15.4 osteoclasts per well.
